Screening results: PubChem, several laboratories
A selection: hits, their analogues and other compounds. The true share with any hit is near 3%.
NPR1 activator – GC-A (human) enzyme activation | P16066 | HEK293 GC-A cells, cGMP TR-FRET, EC30 ANP; 0% at EC30 ANP, 100% saturating ANP | activation, % at 10 µM | hit rate 0.14% among 370,000 | AID 1671463; in the data active means activation above about 40%
GASC-1 inh – human JMJD2C demethylase inhibition; GST-JMJD2C(1-420) H3K9me3 demethylation, DELFIA europium; AID 2099; inhibition, % at 2.35 µM; hit rate 0.069% among 330,000;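 active means more than half of a compound's replicate wells show inhibition beyond 50%, single wells judged on their own value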;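 further: signal counts dimethyl H3K9 product captured on neutravidin plate; 0% = median of DMSO wells and 100% = 0.3 times that DMSO median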
Target sequence (Q9H3R0 1-420 limits assumed): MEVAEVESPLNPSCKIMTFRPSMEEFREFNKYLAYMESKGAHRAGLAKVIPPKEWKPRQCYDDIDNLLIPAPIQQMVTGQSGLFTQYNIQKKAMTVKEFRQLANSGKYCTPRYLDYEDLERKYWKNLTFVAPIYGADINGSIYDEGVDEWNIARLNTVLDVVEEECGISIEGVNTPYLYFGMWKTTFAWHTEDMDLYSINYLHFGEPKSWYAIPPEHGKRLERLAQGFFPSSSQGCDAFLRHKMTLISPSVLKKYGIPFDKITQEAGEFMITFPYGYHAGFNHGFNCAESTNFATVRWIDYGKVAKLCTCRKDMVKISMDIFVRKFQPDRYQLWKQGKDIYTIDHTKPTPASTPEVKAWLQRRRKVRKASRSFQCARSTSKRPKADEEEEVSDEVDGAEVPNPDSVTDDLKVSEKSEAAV
NR3A LBD binder – NR3A (human) ligand-binding domain modulation; NR3A LBD differential scanning fluorimetry, Tm shift; 0% = protein alone, 100% = glycine-bound protein; Tm shift relative to glycine control, % at 25 µM; hit rate 2.5% among 340,000; AID 1259313;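 active means melting temperature shift of at least 10% of the positive control shift, at one fixed dose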
aDG glyco act – alpha-DG glycosylation activation. Pro5-aDG cells, alpha-DG glycosylation AlphaScreen (IIH6); 0% Pro5, 100% B10-LARGE cell signal. activation, % at 10 µM. hit rate 0.22% among 360,000. AID 624168;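 active means activation of at least 8% versus controls, or a plate z-score of at least 8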;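 further: Pro5 are CHO cells carrying HIG-tagged alpha-DG that lacks glycosylation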
Lipid droplet – hepatic lipid droplet formation modulation. AML12 mouse hepatocytes, oleate lipid droplets, BODIPY imaging. inhibition, % at 6.5 µM. hit rate 0.4% among 240,000;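 active means lipid droplet intensity inhibited by at least 50%, with more than 500 cells counted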
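Assay system: AML12 hepatocytes (mouse) / Also added: 100 µM oleic acid challenge / Times: overnight treatment with compound plus oleate / Detection: high-content imaging of BODIPY-stained droplets and DAPI nuclei / Evaluation: % inhibition of lipid droplet signal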
GC-B act – GC-B (human) receptor activation | HEK293-GC-B cells, CNP EC30, cGMP TR-FRET; 0% at EC30 CNP, 100% saturating CNP | P20594 | activation, % at 10 µM | hit rate 0.11% among 370,000;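 active means activation at 10 µM reaching about 35% in either raw or pattern-adjusted values, limit read from the data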
* = called active by the depositor; · = no result given.

SMILES	NPR1 activator	GASC-1 inh	NR3A LBD binder	aDG glyco act	Lipid droplet	GC-B act
O=c1c([N+](=O)[O-])c(O)c2ccccc2n1Cc1ccccc1	-1	25	10*	0	-4	-1
O=C(Nc1nc2ccc3ccccc3c2s1)c1ccc(N2CCCCC2)c([N+](=O)[O-])c1	4	6	19*	0	20	3
CCOC(=O)c1ccc(NC(=S)N2CCSC2c2c(F)cc(F)cc2F)cc1 (stereo not drawn)	4	9	7	1	-10	-2
Cc1ccc(S(=O)(=O)N2CCN(C(=O)c3nn(C(C)C)c(=O)c4ccccc34)CC2)cc1C	6	-3	-5	0	-3	3
CC(N)=Nc1ccc([N+](=O)[O-])cc1	1	-1	-3	0	11	-5
CCCc1cc(=O)oc2cc(C)cc(OC(C)C(=O)NCc3ccncc3)c12 (stereo not drawn)	-8	0	-2	0	12	-11
Cc1ccccc1C(=O)Nc1ccc(-c2nc3ccc(C(=O)c4ccccc4)cc3[nH]2)cc1	5	-7	17*	2	·	0
CC/C(=N\Nc1ccnc2cc(Cl)ccc12)c1ccc(O)cc1	-6	-5	7	1	0	-4
Oc1c(C=C2N=c3ccccc3=N2)sc(=S)n1-c1ccccc1	2	-3	3	0	-2	1
CCn1cc(C(=O)NC(C)C)c(=O)c2cc(F)c(N3CCN(C(=O)c4ccco4)CC3)cc21	-3	44	12*	0	-7	-1
Cc1ccc(C(=O)N2CCOCC2)cc1S(=O)(=O)N1CCCC1	3	-33	11*	0	0	2
Cc1ccc(C)c(Nc2nc3ccccc3[nH]2)c1	-5	·	0	0	·	-7
O=C(N/N=C/c1c(O)ccc2ccccc12)c1[nH]ncc1Br	-5	-5	30*	1	-1	-5
COc1ccc(N=C2SC(CC(=O)Nc3ccccc3)C(=O)N2Cc2ccccn2)cc1 (stereo not drawn)	-5	3	-6	0	-4	-4
CCCCCN(C(=O)CCC(=O)OCC(=O)c1cccc(OC)c1)c1c(N)n(CCCC)c(=O)[nH]c1=O	0	59*	1	0	-1	-4
CC(=O)Nc1ccc(NC(=O)Nc2ccc(C)c(C)c2)cc1	2	-3	13*	0	11	4
c1cncc(CNc2nc(-c3cccnc3)nc3ccccc23)c1	8	9	1	0	8	0
COc1ccc(C2CC(c3ccccc3Cl)=NN2c2ccc(S(N)(=O)=O)cc2)cc1 (stereo not drawn)	7	·	11*	1	·	11
